From BindingDB's records for doi:10.1016/s0960-894x(01)00689-8 (Niddk, 2001)
pKi: −log10 of the molar value.

Assays:
[1] = biological target: Delta-type opioid receptor (Rattus norvegicus, UniProt P33533); assay: Binding affinity for delta opioid receptor by displacing [3H]DADL was determined
Outline: (§1)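 Radioligand displacement binding at opioid receptors, with Ki values derived. Each receptor used its own radioligand: mu was [3H]DAMGO, delta was [3H]DADL and kappa was [3H]U69593.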

[2] = biological target: Kappa-type opioid receptor (Cavia porcellus, UniProt P41144); assay: Binding affinity for kappa opioid receptor by displacing [3H]U-69593 was determined; outline: as §1
Chain of Kappa-type opioid receptor (P41144 whole entry): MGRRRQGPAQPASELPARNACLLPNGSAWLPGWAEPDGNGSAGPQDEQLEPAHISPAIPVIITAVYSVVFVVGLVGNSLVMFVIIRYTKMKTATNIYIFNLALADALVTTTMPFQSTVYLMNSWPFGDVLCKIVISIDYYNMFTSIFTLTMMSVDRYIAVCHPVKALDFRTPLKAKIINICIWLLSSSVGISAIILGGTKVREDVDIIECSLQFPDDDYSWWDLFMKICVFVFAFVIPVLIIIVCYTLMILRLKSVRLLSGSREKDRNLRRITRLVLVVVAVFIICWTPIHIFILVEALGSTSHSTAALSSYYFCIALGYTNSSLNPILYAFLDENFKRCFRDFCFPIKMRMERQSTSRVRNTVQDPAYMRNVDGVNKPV

Mu-type opioid receptor = Mu-type opioid receptor (Rattus norvegicus, UniProt P33535); assay: Binding affinity for mu opioid receptor by displacing [3H]-DAMGO was determined; outline: as §1
Chain of Mu-type opioid receptor (P33535 whole entry): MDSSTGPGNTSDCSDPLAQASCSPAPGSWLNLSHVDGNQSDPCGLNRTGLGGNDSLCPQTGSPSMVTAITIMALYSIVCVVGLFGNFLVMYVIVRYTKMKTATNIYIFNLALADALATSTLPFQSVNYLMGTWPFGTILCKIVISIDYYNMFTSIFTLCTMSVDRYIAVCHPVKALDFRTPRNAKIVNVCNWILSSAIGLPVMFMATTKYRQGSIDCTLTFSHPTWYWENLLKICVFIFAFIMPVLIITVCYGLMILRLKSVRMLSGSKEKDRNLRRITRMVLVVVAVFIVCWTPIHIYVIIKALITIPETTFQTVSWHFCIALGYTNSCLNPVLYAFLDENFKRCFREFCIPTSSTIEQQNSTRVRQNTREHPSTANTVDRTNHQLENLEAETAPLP

[3] = Binding affinity for gamma-S binding assay
[4] = Binding affinity for gamma-S binding assay; Inactive

Chain of Delta-type opioid receptor (P33533 whole entry): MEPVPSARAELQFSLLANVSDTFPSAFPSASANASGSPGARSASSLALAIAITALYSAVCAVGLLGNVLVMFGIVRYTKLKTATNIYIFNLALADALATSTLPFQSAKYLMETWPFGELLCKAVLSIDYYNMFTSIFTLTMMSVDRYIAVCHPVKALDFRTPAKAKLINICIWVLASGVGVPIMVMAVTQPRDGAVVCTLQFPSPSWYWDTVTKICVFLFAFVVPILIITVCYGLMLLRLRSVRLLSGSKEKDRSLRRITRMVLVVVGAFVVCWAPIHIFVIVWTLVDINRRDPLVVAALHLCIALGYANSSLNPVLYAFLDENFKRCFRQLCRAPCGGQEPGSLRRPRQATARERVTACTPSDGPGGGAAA

| SMILES | pKi [1] | pKi [2] | pKi (Mu-type opioid receptor) | pKi [3] | pKi [4] |
| --- | --- | --- | --- | --- | --- |
| C/C=C/C(=O)N1CCC23c4c5ccc(O)c4O[C@H]2c2[nH]c4ccccc4c2[C@H](C)C3C1C5 (some centres not stated) | 8.64 | 6.92 | – | – | – |
| C[C@H]1c2c([nH]c3ccccc23)[C@@H]2Oc3c(O)ccc4c3C23CCN(CC2CC2)C(C4)C13 (some centres not stated) | 8.64 | 7.44 | 7.18 | – | – |
| CN1CC[C@]23c4c5ccc(O)c4O[C@H]2c2[nH]c4ccccc4c2C[C@H]3[C@H]1C5 | 8.62 | – | – | 7.82 | – |
| CCCC[C@H]1c2c([nH]c3ccccc23)[C@@H]2Oc3c(OC)ccc4c3C23CCN(C)C(C4)C13 (some centres not stated) [Indole Derivative] | 6.43 | – | < 5.37 | – | < 6.12 |
| COc1ccc2c3c1O[C@H]1c4[nH]c5ccccc5c4CC4C(C2)N(C)CCC341 (some centres not stated) [Indole Derivative] | 7.02 | – | < 5.30 | 6.54 | – |
| COc1ccc2c3c1O[C@H]1c4[nH]c5ccccc5c4[C@H](C)C4C(C2)N(C)CCC341 (some centres not stated) [Indole Derivative] | 7.57 | – | < 5.32 | 6.48 | – |
| C[C@H]1c2c([nH]c3ccccc23)[C@@H]2Oc3c(O)ccc4c3C23CCN(C)C(C4)C13 (some centres not stated) [Indole Derivative] | 9.15 | – | 6.62 | 7.31 | – |
| CCCC[C@H]1c2c([nH]c3ccccc23)[C@@H]2Oc3c(O)ccc4c3C23CCN(C)C(C4)C13 (some centres not stated) [Indole Derivative] | 7.66 | – | 5.96 | 7.34 | – |
